How the values were obtained:
[1] = Protective index is the ratio of TD50 in neurotoxicity screen test and ED50 in MES screen test
Rattus norvegicus [2] = experiment: Effective dose for protection against seizures induced in the maximal electroshock anticonvulsant screen test 1 hr after oral dosing in rat; type: functional
In short: (§1)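 Oral dosing in rats, with MES protection or neurotoxicity assessed at the stated time. ED50 or TD50 (mg/kg) given with 95% CI, slope and SE. Testing done by NINDS under its reported procedures.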

[3] = Neurotoxicity was determined, 1 hr after oral dosing in rat.; type: toxicity, organism-based; settings: in vivo
In short: as §1

[4] = Neurotoxicity was determined, 0.25 hr after intraperitoneal injection in mice.; type: toxicity, organism-based; settings: mouse, in vivo, ip
In short: (§2)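 Mice received compound intraperitoneally, with quantitative evaluation in the MES, scPTZ and neurotoxicity screens at the tabulated time. ED50 or TD50 (mg/kg) reported with 95% CI, slope and SE. Testing done by NINDS under its reported procedures.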

Mus musculus [5] = experiment: Ability to prevent seizures induced by subcutaneous injection of bicuculline, after 0.25 hr in mice; type: functional; settings: sc
In short: (§3)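 Mice dosed intraperitoneally at various doses, then bicuculline 2.7 mg/kg given subcutaneously and protection noted. ED50 with 95% CI, slope and SE obtained using eight animals per dose; otherwise two, seven or eight mice per dose. Screening run by NINDS per its reported procedures.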

[6] = Protective index is the ratio of TD50 and ED50 in maximal electroshock anticonvulsant screen test; type: functional
In short: (§4)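 Protection index is TD50/ED50, taken from intraperitoneal mouse data for the MES and scPTZ screens respectively, or from oral rat MES data.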

Mus musculus [7] = experiment: Effective dose for protection against seizures induced in the subcutaneous pentylenetetrazole screen test in mice; type: functional; settings: sc
In short: as §2

[8] = Protective index is the ratio of TD50 and ED50 in subcutaneous pentylenetetrazole screen test; type: functional
In short: as §4

Mus musculus [9] = experiment: Effective dose for protection against seizures induced in the maximal electroshock anticonvulsant screen test after intraperitoneal injection in mice; type: functional; settings: ip
In short: as §2

Mus musculus [10] = experiment: Ability to prevent seizures induced by subcutaneous injection of bicuculline, after 4 hr in mice; type: functional; settings: sc
In short: as §3

[11] = Neurotoxicity was determined, 1 hr after oral dosing in rat; type: toxicity, organism-based; settings: in vivo
In short: as §1

Rattus norvegicus [12] = experiment: Ability to protect against seizures induced in the maximal electro shock (MES) screen,test1 hr after oral dosing in rat.; type: functional
In short: as §1

Mus musculus [13] = experiment: Ability to prevent seizures induced by subcutaneous injection of picrotoxin, after 0.25 hr in mice; type: functional; settings: sc
In short: (§5)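 Mice received various intraperitoneal doses of compound, then subcutaneous picrotoxin at 2.5 mg/kg. Protection from seizures was scored. ED50 values use eight mice per dose and are given with 95% CI, slope and SE.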

[14] = Toxic dose determined as neurotoxicity, 0.25 hr after intraperitoneal injection in mice; type: toxicity, organism-based; settings: mouse, in vivo, ip
In short: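 Mice received the compound by intraperitoneal injection, with the NINDS programme running the test by its reported procedures. Neurotoxicity was assessed at set times after dosing. TD50 is given in mg/kg with 95% CI, slope and SE.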

Rattus norvegicus [15] = experiment: Neurotoxicity was determined, of 0.25, 0.5, 1, 2 and 4 h, after 300 mg/kg oral dosing in rat.; type: toxicity, organism-based; design: dose 300 mg/kg, route oral; settings: in vivo
In short: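 Rats given 300 mg/kg orally and checked for neurotoxicity 0.25, 0.5, 1, 2 and 4 h later, using two animals per time point. Testing done by NINDS.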

Rattus norvegicus [16] = experiment: Ability to protect against seizures induced in the maximal electro shock (MES) screen test 1 hr after oral dosing in rat; type: functional
In short: (§6)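 Rats were dosed orally, with the NINDS programme running the tests by its reported procedures. MES protection (ED50) and neurotoxicity (TD50) were measured at timed intervals after dosing. Each value is given as a dose-response ED50 or TD50 in mg/kg with 95% CI, slope and SE.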

[17] = Toxic dose determined neurotoxicity, 1 hr after oral dosing in rat; type: toxicity, organism-based; settings: in vivo
In short: as §6

[18] = Toxic dose determined as neurotoxicity, 0.25 hr after intraperitoneal injection in mice.; type: toxicity, organism-based; settings: mouse, in vivo, ip
In short: as §2

[19] = Toxic dose determined as neurotoxicity, 1 h after oral dosing in rat; type: toxicity, organism-based; settings: in vivo
In short: as §1

Mus musculus [20] = experiment: Ability to prevent seizures induced by subcutaneous injection of bicuculline, after 1 hr in mice; type: functional; settings: sc
In short: as §3

Mus musculus [21] = experiment: Ability to prevent seizures induced by subcutaneous injection of picrotoxin, after 1 hr in mice; type: functional; settings: sc
In short: as §5

| Structure (SMILES) | Ratio [1] | ED50 (Rattus norvegicus [2]) [mg/kg] | TD50 at 1 h [3] [mg/kg] | TD50 at 0.25 h [4] [mg/kg] | ED50 (Mus musculus [5]) [mg/kg] | Ratio [6] | ED50 (Mus musculus [7]) [mg/kg] | Ratio [8] | ED50 (Mus musculus [9]) [mg/kg] | ED50 (Mus musculus [13]) [mg/kg] | further results |
| --- | --- | --- | --- | --- | --- | --- | --- | --- | --- | --- | --- |
| C/C(=N\N=C(/N)S)c1ccccc1 [PHENYL(METHYL)THIOSEMICARBAZONE] | 4.33 | 16.9 | 73 | – | – | – | – | – | – | – | – |
| NC(=O)N/N=C/C=C/c1ccccc1 [PHENYLETHENYLSEMICARBAZONE] | > 43.5 | 11.5 | > 500 | 98.2 | > 120 | 2.01 | 84.7 | 1.16 | 48.9 | – | – |
| NC(=O)N/N=C/c1ccc(Cl)c(Cl)c1 | > 24.8 | 20.2 | > 500 | > 500 | – | > 3.43 | > 500 | – | 146 | – | ED50 (Mus musculus [10]): > 500 mg/kg |
| NC(=O)N/N=C/c1c(Cl)cccc1Cl | 2.18 | 59 | 129 | – | – | – | – | – | – | – | – |
| NC(=O)N/N=C\c1ccccc1 [PHENYLSEMICARBAZONE] | 11.3 | – | – | – | 116 | 2.93 | 127 | 1.6 | 69.7 | 104 | TD50 at 1 h [11]: 254 mg/kg; ED50 (Rattus norvegicus [12]): 22.5 mg/kg; TD50 at 0.25 h [14]: 204 mg/kg |
| NC(=O)NN=C(c1ccccc1)c1ccccc1 [DIPHENYLSEMICARBAZONE] | 10.3 | 22.9 | 235 | 89.7 | > 100 | 1.91 | 76.2 | 1.18 | 47 | – | – |
| CCCC/C(=N\NC(N)=O)c1ccccc1 [PHENYL(BUTYL)SEMICARBAZONE] | > 8.41 | 59.5 | > 500 | 106 | – | 1.81 | 108 | 0.97 | 58.3 | – | – |
| NC(=O)N/N=C/c1ccc(Cl)cc1Cl | > 11.6 | 43.1 | > 500 | – | – | – | – | – | – | – | – |
| NC(=O)N/N=C/c1ccccc1Cl | > 12.9 | 38.8 | > 500 | – | – | – | – | – | – | – | – |
| CC/C(=N\NC(N)=O)c1ccccc1 | 12.3 | 32.8 | 404 | – | > 100 | – | – | – | – | 128 | – |
| COc1ccc(/C=N/NC(N)=O)cc1 | – | – | – | – | – | – | – | – | – | – | TD50 (Rattus norvegicus [15]): No activity |
| NC(=O)N/N=C/Cc1ccccc1 [PHENYLMETHYLSEMICARBAZONE] | > 11.7 | 42.8 | > 500 | 120 | 59.6 | 2.63 | 128 | 0.94 | 45.5 | > 150 | – |
| CCCCC/C(=N\NC(N)=O)c1ccccc1 | > 15.3 | 32.6 | > 500 | – | 363 | – | – | – | – | 230 | – |
| NC(=O)N/N=C/c1ccc(Cl)cc1 | > 26.9 | 18.6 | – | 252 | > 300 | 3.37 | 135 | 1.87 | 74.8 | 146 | TD50 at 1 h [11]: > 500 mg/kg |
| CC(C)/C(=N\NC(N)=O)c1ccccc1 | 5.66 | 43.3 | 245 | – | – | – | – | – | – | – | – |
| C/C(=N/N=C(\N)S)c1ccc(Cl)cc1 [P-CHLOROPHENYL(METHYL)THIOSEMICARBAZONE] | 7.67 | – | – | – | – | 0.39 | 69.6 | 0.34 | 60.4 | – | ED50 (Rattus norvegicus [16]): 15.5 mg/kg; TD50 at 0.25 h [14]: 23.8 mg/kg; TD50 at 1 h [17]: 119 mg/kg |
| NC(=O)N/N=C/c1cccc(Cl)c1 | > 20.5 | 24.4 | – | – | – | > 5.53 | 177 | >2.82 | 90.4 | – | TD50 at 0.25 h [18]: > 500 mg/kg; TD50 at 1 h [19]: > 500 mg/kg; ED50 (Mus musculus [20]): > 500 mg/kg; ED50 (Mus musculus [21]): 200 mg/kg |
| NC(=O)N/N=C/CCc1ccccc1 [PHENYLETHYLSEMICARBAZONE] | 9.16 | 36.4 | 334 | 72.3 | > 120 | 1.54 | 78.6 | 0.92 | 47 | – | – |
| CC(=NNC(N)=O)c1ccccc1 [PHENYL(METHYL)SEMICARBAZONE] | 13.2 | 20.2 | 268 | 82.3 | > 100 | 2.34 | 78.5 | 1.05 | 35.1 | 60.8 | – |
| NC(=S)N/N=C/c1ccccc1 [PHENYLTHIOSEMICARBAZONE] | > 15.6 | 12.8 | > 200 | – | – | – | – | – | – | – | – |
